Source: ChEMBL document CHEMBL4354846, “1,3-Dipolar Cycloaddition, HPLC Enantioseparation, and Docking Studies of Saccharin/Isoxazole and Saccharin/Isoxazoline Derivatives as Selective Carbonic Anhydrase IX and XII Inhibitors” (J Med Chem, 2020)
Activity calls are given as the source filed them. No cut-off for these calls is given here.

Experiments:
Carbonic anhydrase 2 = Carbonic anhydrase 2 (Homo sapiens, UniProt P00918); assay: Inhibition of recombinant human carbonic anhydrase 2 incubated for 15 mins prior to testing measured for 10 to 100 secs by phenol red-based stopped-flow CO2 hydration assay
Carbonic anhydrase 9 = Carbonic anhydrase 9 (Homo sapiens, UniProt Q16790); assay: Inhibition of recombinant human carbonic anhydrase 9 incubated for 15 mins prior to testing measured for 10 to 100 secs by phenol red-based stopped-flow CO2 hydration assay
Carbonic anhydrase 1 = Carbonic anhydrase 1 (Homo sapiens, UniProt P00915); assay: Inhibition of recombinant human carbonic anhydrase 1 incubated for 15 mins prior to testing measured for 10 to 100 secs by phenol red-based stopped-flow CO2 hydration assay
MCF7 [1] = assay: Chemosensitization activity in human MCF7 cells assessed as induction of morphological changes by measuring cell detachment at 100 to 200 uM measured after 72 hrs in presence of doxorubicin under hypoxic condition by phase contrast light microscopic analysis; format: functional, cell-based
Method in brief: (§1)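 MCF7 seeded 10000/well, grown 24 h, then medium with CoCl2 100 μM for 48 h to induce hypoxia. Cells then given compound (0.05–200 μM, DMSO final 0.2%) with doxorubicin 2.5 μM for 72 h. Imaged by phase contrast light microscopy (×20) for cell shape and detachment, before the MTT step.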

MCF7 [2] = assay: Chemosensitization activity in human MCF7 cells assessed as induction of morphological changes by measuring rounded cells at 100 to 200 uM measured after 72 hrs in presence of doxorubicin under hypoxic condition by phase contrast light microscopic analysis; format: functional, cell-based; method in brief: as §1
MCF7 [3] = assay: Chemosensitization activity in human MCF7 cells assessed as reduction in cell viability at 0.05 to 200 uM measured after 72 hrs in presence of doxorubicin under hypoxic condition by MTT assay; format: functional, cell-based
Method in brief: (§2)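 MCF7 in DMEM high glucose with 10% FBS, 37 °C, 5% CO2. Seeded 10000/well for 24 h, then CoCl2 100 μM for 48 h (hypoxia). Treated 72 h with compound 0.05–200 μM plus doxorubicin 2.5 μM, DMSO final 0.2%. MTT 0.5 mg/mL for 5 h at 37 °C, formazan dissolved in DMSO, read at 570 nm. Normalized to DMSO+CoCl2+doxorubicin control. Three experiments; one-way ANOVA with Tukey.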

[4] = Cytotoxicity against HGF cells assessed as reduction in cell viability at 0.05 to 200 uM measured up to 72 hrs by MTT assay; format: cell-based; details: human
Method in brief: (§3)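 Gingival fibroblasts seeded and treated as for LDH: 0.05–200 μM compound, DMSO final 0.2%, read at 24, 48 and 72 h. MTT 0.5 mg/mL for 5 h at 37 °C, formazan dissolved in DMSO, read at 570 nm. Viability normalized to 0.2% DMSO control. One-way ANOVA with Tukey tests.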

[5] = Cytotoxicity against HGF cells assessed as reduction in LDH release at 0.05 to 200 uM measured up to 72 hrs by CytoTox 96 nonradioactive cytotoxicity assay; format: cell-based; details: human
Method in brief: (§4)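 Primary human gingival fibroblasts from healthy donors, in DMEM with 10% FBS at 37 °C, 5% CO2. Treated 24 h after seeding with 0.05–200 μM compound (DMSO final 0.2%). Supernatants collected at 24, 48 and 72 h and spun 450 g for 4 min. LDH measured by a 30-min coupled tetrazolium reaction read at 490 nm, with 690 nm as background. Given as % of lysed-cell positive control.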

Carbonic anhydrase 12 = Carbonic anhydrase 12 (Homo sapiens, UniProt O43570); assay: Inhibition of recombinant human carbonic anhydrase 12 incubated for 15 mins prior to testing measured for 10 to 100 secs by phenol red-based stopped-flow CO2 hydration assay
[6] = Cytotoxicity against HGF cells assessed as reduction in LDH release at 0.05 to 200 uM measured after 24 hrs by CytoTox 96 nonradioactive cytotoxicity assay; format: cell-based; details: human; method in brief: as §4
[7] = Cytotoxicity against HGF cells assessed as reduction in cell viability at 0.05 to 50 uM measured after 24 to 48 hrs by MTT assay; format: cell-based; details: human, 50 to 200 µM; in the assay text read “50 to 200 uM” for “0.05 to 50 uM”; method in brief: as §3
[8] = Cytotoxicity against HGF cells assessed as reduction in cell viability at 100 to 200 uM measured after 72 hrs by MTT assay; format: cell-based; details: human; method in brief: as §3
[9] = Cytotoxicity against HGF cells assessed as reduction in LDH release at 0.05 to 200 uM measured after 48 to 72 hrs by CytoTox 96 nonradioactive cytotoxicity assay; format: cell-based; details: human; method in brief: as §4
[10] = Cytotoxicity against HGF cells assessed as reduction in cell viability at 0.05 to 5 uM measured after 72 hrs by MTT assay; format: cell-based; details: human; method in brief: as §3
[11] = Cytotoxicity against HGF cells assessed as cell viability at 100 to 200 uM measured after 24 to 48 hrs by MTT assay relative to control; format: cell-based; details: human, read-out: Activity; method in brief: as §3
MCF7 [12] = assay: Chemosensitization activity in human MCF7 cells assessed as reduction in cell viability at 100 to 200 uM measured after 72 hrs in presence of doxorubicin under hypoxic condition by MTT assay; format: functional, cell-based; method in brief: as §2
MCF7 [13] = assay: Cytotoxicity against human MCF7 cells assessed as reduction in cell viability measured after 72 hrs under hypoxic condition by MTT assay; format: functional, cell-based; details: MCF7, 72 h
Method in brief: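 MCF7 given CoCl2 100 μM for 48 h to induce hypoxia, then doxorubicin alone at 0.05–200 μM for 72 h. Viability read by MTT: 0.5 mg/mL for 5 h at 37 °C, formazan dissolved in DMSO, absorbance at 570 nm, cell-free wells as background.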

Chain of Carbonic anhydrase 12 (O43570 whole entry): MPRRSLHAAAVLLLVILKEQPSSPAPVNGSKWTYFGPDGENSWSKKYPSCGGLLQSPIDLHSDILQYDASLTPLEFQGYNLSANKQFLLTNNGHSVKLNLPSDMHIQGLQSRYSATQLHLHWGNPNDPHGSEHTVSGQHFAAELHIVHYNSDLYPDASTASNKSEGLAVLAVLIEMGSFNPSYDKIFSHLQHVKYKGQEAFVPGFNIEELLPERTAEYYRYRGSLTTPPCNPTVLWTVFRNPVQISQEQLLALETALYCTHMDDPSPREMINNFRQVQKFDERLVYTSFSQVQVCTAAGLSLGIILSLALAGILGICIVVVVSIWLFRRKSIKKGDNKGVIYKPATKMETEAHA
Chain of Carbonic anhydrase 1 (P00915 whole entry): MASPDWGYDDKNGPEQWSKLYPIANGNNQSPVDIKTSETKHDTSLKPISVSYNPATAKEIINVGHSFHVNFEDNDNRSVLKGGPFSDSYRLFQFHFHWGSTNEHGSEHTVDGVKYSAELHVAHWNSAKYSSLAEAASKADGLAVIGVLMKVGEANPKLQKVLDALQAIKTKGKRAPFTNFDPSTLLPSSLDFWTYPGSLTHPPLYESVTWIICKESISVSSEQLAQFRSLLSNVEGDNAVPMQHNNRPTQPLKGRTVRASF

| SMILES | Ki (Carbonic anhydrase 2) [nM] | Ki (Carbonic anhydrase 9) [nM] | Ki (Carbonic anhydrase 1) [nM] | further results |
| --- | --- | --- | --- | --- |
| O=C1c2ccccc2S(=O)(=O)N1CC1CC(c2ccc([N+](=O)[O-])cc2)=NO1 (configuration not stated) | > 10000 | 235 | > 10000 |  |
| COc1ccc(C2=NOC(CN3C(=O)c4ccccc4S3(=O)=O)C2)cc1 (configuration not stated) |  | 139 | > 10000 | Ki (Carbonic anhydrase 12): 8.1 nM |
| O=C1c2ccccc2S(=O)(=O)N1C[C@H]1CC(c2ccccc2)=NO1 | > 10000 | 30 | > 10000 | Ki (Carbonic anhydrase 12): 48.9 nM |
| COc1cccc(C2=NOC(CN3C(=O)c4ccccc4S3(=O)=O)C2)c1 (configuration not stated) | > 10000 | > 10000 | > 10000 |  |
| O=C1c2ccccc2S(=O)(=O)N1CC1CC(c2ccccn2)=NO1 (configuration not stated) | > 10000 | 258 | > 10000 |  |
| COc1ccc(-c2cc(CN3C(=O)c4ccccc4S3(=O)=O)on2)cc1 | > 10000 | 22.1 | > 10000 | Activity [6]: Toxic; Activity [7]: Toxic; Activity (MCF7 [1]): Active; Activity [8]: Toxic; Activity [9]: Non-Toxic; Activity (MCF7 [2]): Active; Activity [10]: Non-Toxic; viability at up to 200 µM [11]: < 50%; Activity (MCF7 [12]): Active |
| O=C1c2ccccc2S(=O)(=O)N1Cc1cc(-c2cccnc2)no1 | > 10000 | 86.2 | > 10000 |  |
| COc1cccc2c1C(=O)c1c(O)c3c(c(O)c1C2=O)C[C@@](O)(C(=O)CO)C[C@@H]3O[C@H]1C[C@H](N)[C@H](O)[C@H](C)O1 [DOXORUBICIN] |  |  |  | IC50 (MCF7 [13]): 5000 to 50000 nM |
| O=C1c2ccccc2S(=O)(=O)N1Cc1cc(-c2cccs2)no1 | > 10000 | 7.5 | > 10000 |  |
| O=C1c2ccccc2S(=O)(=O)N1C[C@@H]1CC(c2ccccc2)=NO1 | > 10000 | 29.3 | > 10000 | Ki (Carbonic anhydrase 12): 36.5 nM |
| COc1ccccc1C1=NOC(CN2C(=O)c3ccccc3S2(=O)=O)C1 (configuration not stated) | > 10000 | > 10000 | > 10000 | Ki (Carbonic anhydrase 12): 9.4 nM |

Continued, in another order:

| Ki (Carbonic anhydrase 2) [nM] | Ki (Carbonic anhydrase 9) [nM] | Ki (Carbonic anhydrase 1) [nM] | SMILES | further results |
| --- | --- | --- | --- | --- |
| > 10000 | 245 | > 10000 | O=C1c2ccccc2S(=O)(=O)N1Cc1cc(-c2ccccn2)no1 |  |
| > 10000 | > 10000 | > 10000 | COc1ccccc1-c1cc(CN2C(=O)c3ccccc3S2(=O)=O)on1 |  |
| > 10000 | 247 | > 10000 | COc1cccc(-c2cc(CN3C(=O)c4ccccc4S3(=O)=O)on2)c1 |  |
| > 10000 | 50.9 | > 10000 | O=C1c2ccccc2S(=O)(=O)N1Cc1cc(-c2ccccc2)no1 |  |
| > 10000 | 274 | > 10000 | O=C1c2ccccc2S(=O)(=O)N1CC1CC(c2cccnc2)=NO1 (configuration not stated) |  |
| > 10000 | 230 | > 10000 | O=C1c2ccccc2S(=O)(=O)N1Cc1cc(-c2cccc([N+](=O)[O-])c2)no1 |  |
| > 10000 | 103 | > 10000 | O=C1c2ccccc2S(=O)(=O)N1CC1CC(c2cccc([N+](=O)[O-])c2)=NO1 (configuration not stated) |  |
| > 10000 |  | > 10000 | O=C1c2ccccc2S(=O)(=O)N1Cc1cc(-c2ccc([N+](=O)[O-])cc2)no1 | Activity (MCF7 [1]): Active; Activity (MCF7 [2]): Active; Activity (MCF7 [3]): inactive; Activity [4]: Non-Toxic; Activity [5]: Non-Toxic |
| > 10000 | 26.4 | 358 | O=C1c2ccccc2S(=O)(=O)N1C[C@H]1CC(c2cccs2)=NO1 |  |
| 13.1 | 2.4 | 365 | O=C1c2ccccc2S(=O)(=O)N1C[C@@H]1CC(c2cccs2)=NO1 |  |
